According to ChEMBL document CHEMBL1128210, “Structure-activity relationship of omeprazole and analogues as Helicobacter pylori urease inhibitors” (J Med Chem, 1995):

Key:
[1] = system: Helicobacter pylori; experiment: Urease activity was determined in wild type-H pylori, CCUG 15818, at a concentration of 10 nM
Procedure, shortened: (§1)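 Washed whole cells grown 3 days at 37 °C under microaerophilic conditions, resuspended in PBS at assay pH to A560 = 0.3. Compound (in MeOH or DMSO, ≤1% solvent) preincubated 30 min at 37 °C with shaking. 200 mM urea added 1:1; stopped after 10 min with phenol–nitroprusside/hypochlorite reagents, 15 min colour, A650 vs (NH4)2SO4 standard; percent of control.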

[2] = system: Helicobacter pylori; experiment: Urease activity was determined in wild type-H pylori, CCUG 15818, at a concentration of 100 nM; procedure, shortened: as §1
[3] = system: Helicobacter pylori; experiment: Urease activity was determined in wild type-H pylori, CCUG 15818, at a concentration of 1 nM; procedure, shortened: as §1
[4] = pKa value of the compound (benzimidazole ring substitutions dependent); format: physicochemical; conditions: read-out: pKabz
[5] = pKa value of the compound (pyridine ring substitutions dependent); format: physicochemical; conditions: read-out: pKapy
[6] = Half life at pH 7 is a measure of the rate by which the compound is converted to the active species; format: ADME; conditions: buffer
[7] = Relative retention time of the compound; format: ADME
[8] = system: Helicobacter pylori; experiment: Urease activity in wild type H pylori, CCUG 15818, at 100 uM
Procedure, shortened: (§2)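 CCUG 15818 grown 3 days at 37 °C microaerophilic on Columbia blood agar, washed three times in PBS at assay pH, set to A560 0.3. Cells preincubated with compound (MeOH or DMSO, ≤1% solvent) for 30 min at 37 °C, then mixed 1:1 with 200 mM urea for 10 min. Ammonia read by nitroprusside-catalysed phenol–hypochlorite at A650 against (NH4)2SO4. Compound colour blank subtracted; expressed as % of control.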

[9] = system: Helicobacter pylori; experiment: Urease activity in H pylori, CCUG 15818, at 10 uM; procedure, shortened: as §2
[10] = system: Helicobacter pylori; experiment: Urease activity was determined in wild type-H pylori, CCUG 15818, at a concentration of 1 uM; procedure, shortened: as §2
[11] = system: Helicobacter pylori; experiment: Urease activity was determined in wild type-H pylori, CCUG 15818, at a concentration of 100 uM at pH 6
[12] = pKa value of the compound (benzimidazole ring substitutions dependent) at pH 6; format: physicochemical; conditions: read-out: pKabz
[13] = Half life at pH 6 is a measure of the rate by which the compound is converted to the active species.; conditions: buffer
[14] = pKa value of the compound (pyridine ring substitutions dependent) at pH 6; format: physicochemical; conditions: read-out: pKapy
[15] = system: Helicobacter pylori; experiment: Urease activity was determined in wild type-H pylori, CCUG 15818, at a concentration of 1 uM at pH 6
[16] = Relative retention time at pH 6; format: ADME; conditions: buffer
[17] = system: Helicobacter pylori; experiment: Urease activity was determined in wild type-H pylori, CCUG 15818, at a concentration of 10 uM at pH 6
[18] = system: Helicobacter pylori; experiment: Urease activity was determined in wild type-H pylori, CCUG 15818 in the presence of beta mercaptoethanol at a concentration of 10 uM
Procedure, shortened: (§3)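 Intact CCUG 15818 cells (A560 0.3, washed in PBS) preincubated 30 min at 37 °C with compound at 1, 10 or 100 μM plus 100 μM β-mercaptoethanol. Urea was then added 1:1 from a 200 mM solution. After 10 min, ammonia was measured by indophenol (phenol–hypochlorite/nitroprusside) absorbance at 650 nm and expressed as % of control.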

[19] = system: Helicobacter pylori; experiment: Urease activity was determined in wild type-H pylori, CCUG 15818 in the presence of beta mercaptoethanol at a concentration of 1 uM; procedure, shortened: as §3
[20] = system: Helicobacter pylori; experiment: Urease activity was determined in wild type-H pylori, CCUG 15818 in the presence of beta mercaptoethanol at a concentration of 100 uM; procedure, shortened: as §3

SMILES: NP(N)(=O)NC(=O)c1ccc(F)cc1
- Control [1]: 10%
- Control [2]: 0%
- Control [3]: 80%

SMILES: COc1ccnc(C[S+]([O-])c2nc3cc(F)c(F)cc3[nH]2)c1OC (configuration not stated)
- pKa [4]: 7.8
- pKa [5]: 3.6
- half-life [6]: 69 h
- Log k'o [7]: 0.6

SMILES: COc1c(OCC2CC2)ccnc1C[S+]([O-])c1nc2cc(F)ccc2[nH]1 (configuration not stated)
- Urease activity (% of control) [8]: 84%
- pKa [4]: 8.4
- pKa [5]: 3.8
- Urease activity (% of control) [9]: 94%
- half-life [6]: 50 h
- Urease activity (% of control) [10]: 104%
- Log k'o [7]: 1.16

SMILES: COc1ccc2[nH]c([S+]([O-])Cc3nccc(OC(C)C)c3C)nc2c1 (configuration not stated)
- Urease activity (% of control) [8]: 0%
- pKa [4]: 8.9
- pKa [5]: 5.1
- Urease activity (% of control) [9]: 35%
- half-life [6]: 1.5 h
- Urease activity (% of control) [10]: 86%
- Log k'o [7]: 1.22

SMILES: Cc1cc(C)c(C[S+]([O-])c2nc3cc(Cl)ccc3[nH]2)nc1C (configuration not stated)
- Urease activity (% of control) [8]: 164%
- Urease activity (% of control) [9]: 105%
- Urease activity (% of control) [10]: 97%

SMILES: COc1ccnc(C[S+]([O-])c2nc3c(F)cccc3[nH]2)c1 (configuration not stated)
- Urease activity (% of control) [8]: 58%
- pKa [4]: 7.5
- pKa [5]: 4.4
- Urease activity (% of control) [9]: 95%
- half-life [6]: 23 h
- Urease activity (% of control) [10]: 93%
- Log k'o [7]: 0.26

SMILES: COc1ccc2[nH]c([S+]([O-])Cc3ncc(C)c(OC)c3C)nc2c1 (configuration not stated) [OMEPRAZOLE]
- Control [11]: 28%
- Urease activity (% of control) [8]: 64%
- pKa [12]: 8.7
- pKa [4]: 8.7
- pKa [5]: 4
- half-life [13]: 0.917 h
- pKa [14]: 4
- Urease activity (% of control) [9]: 96%
- Control [15]: 115%
- half-life [6]: 23 h
- Urease activity (% of control) [10]: 109%
- Log k'o [16]: 0.83
- Control [17]: 88%
- Log k'o [7]: 0.83

SMILES: COc1ccnc(C[S+]([O-])c2nc3c(F)cc(F)cc3[nH]2)c1 (configuration not stated)
- Urease activity (% of control) [8]: 80%
- pKa [4]: 7.6
- pKa [5]: 4.1
- Urease activity (% of control) [9]: 89%
- half-life [6]: 32 h
- Urease activity (% of control) [10]: 106%
- Log k'o [7]: 0.09

SMILES: COc1ccnc(C[S+]([O-])c2nc3cc(C(C)(C)C)ccc3[nH]2)c1C (configuration not stated)
- Control [18]: 95%
- Urease activity (% of control) [8]: 1%
- pKa [4]: 9.1
- pKa [5]: 4.8
- Control [19]: 105%
- Urease activity (% of control) [9]: 42%
- half-life [6]: 1 h
- Control [20]: 106%
- Log k'o [7]: 1.55

SMILES: CCOc1ccnc(C[S+]([O-])c2nc3ccccc3[nH]2)c1C (configuration not stated)
- Urease activity (% of control) [8]: 8%
- pKa [4]: 8.8
- pKa [5]: 4.9
- Urease activity (% of control) [9]: 38%
- half-life [6]: 0.9 h
- Urease activity (% of control) [10]: 76%
- Log k'o [7]: 0.92

SMILES: COc1ccnc(C[S+]([O-])c2nc3cc(CO)ccc3[nH]2)c1C (configuration not stated)
- Urease activity (% of control) [8]: 32%
- pKa [4]: 8.6
- pKa [5]: 4.7
- Urease activity (% of control) [9]: 38%
- half-life [6]: 1 h
- Urease activity (% of control) [10]: 72%
- Log k'o [7]: 0.18

SMILES: COc1ccnc(C[S+]([O-])c2nc3cc4c(cc3[nH]2)CCC4)c1C (configuration not stated)
- Urease activity (% of control) [8]: 0%
- pKa [4]: 9.4
- pKa [5]: 4.9
- Urease activity (% of control) [9]: 35%
- half-life [6]: 1.17 h
- Urease activity (% of control) [10]: 36%
- Log k'o [7]: 1.21

SMILES: Cc1c(OCC(F)(F)F)ccnc1C[S+]([O-])c1nc2ccccc2[nH]1 (configuration not stated) [LANSOPRAZOLE]
- Urease activity (% of control) [8]: 29%
- pKa [4]: 8.7
- pKa [5]: 3.9
- Urease activity (% of control) [9]: 103%
- half-life [6]: 13 h
- Urease activity (% of control) [10]: 105%
- Log k'o [7]: 1.1

SMILES: COc1ccc2[nH]c(SCc3ncc(C)c(OC)c3C)nc2c1
- Urease activity (% of control) [8]: 99%
- Urease activity (% of control) [9]: 101%
- Urease activity (% of control) [10]: 109%
